The nature of test [1]: Ratio of minimum toxic compound concentration to inhibitory dose against vesicular stomatitis viral strain Indiana in L929 cell line. Type of test: functional. Summed up:
(§1)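 Selectivity index is the minimum toxic drug concentration (μg/mL) divided by the ID50 for inhibition of the virus-induced cytopathogenic effect.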

The subject of test [2] is Vesicular stomatitis virus. In words: (§2) Viral rating activity against vesicular stomatitis viral strain Indiana in L929 cell line. Type of test: functional. Summed up: (§3)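 Virus rating is a weighted score combining the degree of inhibition of the virus-induced cytopathogenic effect with the degree of cytotoxicity. USAMRIID ratings were multiplied by 3 to convert them to the Ehrlich scale.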

The subject of test [3] is Vesicular stomatitis virus. The description is as §2. Type of test: functional. Summed up: as §3
This is another data set of the same source.

The test system of test [4] is Vesicular stomatitis virus. In words: Inhibitory dose against vesicular stomatitis viral strain Indiana in L929 cell line. Format: functional.
Test [5] in a line: Ratio of minimum toxic compound concentration to inhibitory dose against Parainfluenza type 3 viral strain Huebner C243 in H.Ep-2 cell line. Type of test: functional. The essentials: as §1
In test [6] the test system is Human respirovirus 3. In words: Inhibitory dose against Parainfluenza type 3 viral strain Huebner C243 in H.Ep-2 cell line. Type of test: functional. As to conditions: Human respirovirus 3, HEp-2; read-out: ID50 (the source's name).
Test [7] concerns Mus musculus. In words: In vivo anti-viral activity against Vaccinia tailpox mice model at dose 4 mg/kg (tested on 20 mice - Experiment 2). Type of test: functional.
Test [8] concerns Mus musculus. Kind of test: In vivo anti-viral activity against Vaccinia tailpox mice model at dose 8 mg/kg (tested on 19 mice - Experiment 2). Type of test: functional.
In test [9] the test system is Vaccinia virus. In words: Viral rating activity against vaccinia viral strain Lederle CA in vero cell line. Type of test: functional, Orthopoxvirus vaccinia. The essentials: as §3
Test [10] has as its system Yellow fever virus. In words: Inhibitory dose against yellow fever viral strain Asibi in vero cell line. Format: functional. As to conditions: read-out: ID50 (the source's name).
In test [11] the test system is Yellow fever virus. In words: Viral rating activity against yellow fever viral strain Asibi in vero cell line. Type of test: functional. Summed up:
as §3

Test [12] relates to Human respirovirus 3. In words: Viral rating activity against Parainfluenza type 3 viral strain Huebner C243 in H.Ep-2 cell line. Format: functional. The essentials: as §3
Test [13] has as its system Mus musculus. Kind of test: In vivo anti-viral activity against Vaccinia tailpox mice model at dose 8 mg/kg (tested on 20 mice - Experiment 1). Type of test: functional.
Test [14] can be described thus: Ratio of minimum toxic compound concentration to inhibitory dose against yellow fever viral strain Asibi in vero cell line. Format: functional. The essentials:
as §1

Test [15] relates to Yellow fever virus. In words: Viral rating of activity against yellow fever viral strain Asibi in vero cell line. Type of test: functional. Summed up:
as §3

A short description of test [16]: Ratio of minimum toxic compound concentration to inhibitory dose against vaccinia viral strain Lederle CA in vero cell line. Format: functional. Summed up:
as §1

Test [17] concerns Mus musculus. Kind of test: In vivo anti-viral activity against Vaccinia tailpox mice model at dose 300 mg/kg (tested on 20 mice - Experiment 2). Format: functional.
Test [18] concerns Mus musculus. In words: In vivo anti-viral activity against Vaccinia tailpox mice model at dose 300 mg/kg (tested on 20 mice - Experiment 1). Format: functional.
The subject of test [19] is Vaccinia virus. Kind of test: Inhibitory dose against vaccinia viral strain Lederle CA in vero cell line. Type of test: functional, Orthopoxvirus vaccinia.

Values after ≈ are worked out from the molar mass of the structure shown. Values joined by “and” are separate entries in the source; they are usually repeats but may differ in a detail not shown here. Identical values can stand only once.

As for `Nc1nccc2c1ncn2[C@@H]1C[C@H](CO)[C@@H](O)[C@H]1O` [3-DEAZAARISTEROMYCIN A], the Selectivity index in test [1] was 3.6 and 3.8 and 7.2. The VR in [2] was 3.1 and 3.2 and 3.5 and 3.3.
`Nc1nccc2c1ncn2C1C=C(CO)C(O)C1O` (stereo not drawn) [3-DEAZANEPLANOCIN A]: the VR in [3] is 3.6 and 4.2; in test [2] it was 4.7; in test [9], 3.1 and 5.4 and 4.5; in [11] it was 2.9; in test [12], 3.6. The ID50 in test [4] is 0.07 µg/mL and 0.2 µg/mL. Besides, the IC50 in test [4] (read-out: ID50 (the source's name)) stood at 0.3 µg/mL (≈ 1.14 µM); in [6], 0.05 µg/mL (≈ 0.191 µM); in [10], 1 µg/mL (≈ 3.81 µM). Further, the Selectivity index in test [5] amounted to 2; in test [14] it was 0.3. Also, the Protection in [7] stood at 82%; in test [8], 84%; in test [13], 74%.
Take `NC(=O)c1ncn([C@@H]2O[C@H](CO)[C@@H](O)[C@H]2O)n1` [RIBAVIRIN]: the Selectivity index in [5] turned out to be 5.7. Also, in test [6], the IC50 is 17.5 µg/mL (≈ 71.7 µM). Also, the VR in test [12] is on record as 2.5.
Regarding `c1c[se]cn1` [SELENAZOLE], in test [10], the IC50 was 3.3 µg/mL (≈ 25 µM). For the same molecule, the VR in test [15] was 2.4. In [14], the Selectivity index is given as 1.
With `Nc1ncnc2c1ncn2[C@@H]1O[C@H](CO)[C@@H](O)[C@@H]1O` [VIDARABINE], in test [16], the Selectivity index is 16.3 and 32.2 and 17.9. For the same molecule, the VR in test [9] was 3.7 and 4.2 and 3.6. For the same molecule, the Protection in [17] is 88%; in test [18], 56%. Also, in test [19], the ID50 is 1 µg/mL and 1.8 µg/mL. Besides, the IC50 in [19] (Orthopoxvirus vaccinia, Vero, read-out: ID50 (the source's name)) came to 2 µg/mL (≈ 7.48 µM).

Values taken from ChEMBL document CHEMBL1124512, “Synthesis of 3-deazaneplanocin A, a powerful inhibitor of S-adenosylhomocysteine hydrolase with potent and selective in vitro and in vivo antiviral activities” (1989).
